Source: ChEMBL document CHEMBL2177002, “Antifungal spectrum, in vivo efficacy, and structure-activity relationship of ilicicolin h” (ACS Med Chem Lett, 2012)
Converted amounts (≈) assume the structure as drawn. The source made the active and inactive calls. The calls are words filed in the database; no cut-off is given here.

How the values were obtained:
[1] = test system: Cryptococcus neoformans; assay: Antifungal activity against Cryptococcus neoformans MY 2061 after 40 hrs by NCCLS broth microdilution method; format: functional; conditions: MY 2061, 40 h
[2] = Oral bioavailability in mouse; format: ADME, organism-based; conditions: in vivo
[3] = Clearance in mouse; format: ADME, organism-based; conditions: in vivo
[4] = Half life in mouse; format: ADME, organism-based; conditions: in vivo
[5] = Selectivity ratio of IC50 for bovine NADH:cytochrome c oxidoreductase to IC50 for Saccharomyces cerevisiae MY 2141 NADH:cytochrome c oxidoreductase
[6] = Inhibition of bovine ubiquinol-cytochrome c reductase after 2 mins by stopped flow rapid scanning spectroscopy; parameters: species or system Bos taurus
[7] = Inhibition of rhesus monkey liver NADH:cytochrome c oxidoreductase; parameters: species or system Macaca mulatta
[8] = Inhibition of rat liver NADH:cytochrome c oxidoreductase
[9] = Inhibition of Candida albicans MY 1055 NADH:cytochrome c oxidoreductase; conditions: read-out: IC50
[10] = test system: Candida albicans; assay: Ratio of MIC for Candida albicans 13 harboring cytochrome b G37C mutant to MIC for wild type Candida albicans; format: functional
[11] = test system: Candida albicans; assay: Ratio of MIC for Candida albicans 11 harboring cytochrome b G37C mutant to MIC for wild type Candida albicans; format: functional
[12] = test system: Candida albicans; assay: Ratio of MIC for Candida albicans 14 harboring cytochrome b G37S mutant to MIC for wild type Candida albicans; format: functional
[13] = test system: Candida albicans; assay: Ratio of MIC for Candida albicans 16 harboring cytochrome b Q22E mutant to MIC for wild type Candida albicans; format: functional
[14] = test system: Candida albicans; assay: Ratio of MIC for Candida albicans 4 harboring cytochrome b G37S mutant to MIC for wild type Candida albicans; format: functional
[15] = test system: Candida albicans; assay: Ratio of MIC for Candida albicans 8 harboring cytochrome b G37S mutant to MIC for wild type Candida albicans; format: functional
[16] = test system: Candida albicans; assay: Ratio of MIC for Candida albicans 5 harboring cytochrome b G37S mutant to MIC for wild type Candida albicans; format: functional
[17] = test system: Candida albicans; assay: Ratio of MIC for Candida albicans 15 harboring cytochrome b G37S mutant to MIC for wild type Candida albicans; format: functional
[18] = test system: Candida albicans; assay: Ratio of MIC for Candida albicans 7 harboring cytochrome b G37D mutant to MIC for wild type Candida albicans; format: functional
[19] = test system: Candida albicans; assay: Ratio of MIC for Candida albicans 3 harboring cytochrome b G37D mutant to MIC for wild type Candida albicans; format: functional
[20] = test system: Candida albicans; assay: Ratio of MIC for Candida albicans 5 harboring cytochrome b G37D mutant to MIC for wild type Candida albicans; format: functional
[21] = Inhibition of Saccharomyces cerevisiae MY 2141 electron transport protein complex 2/3 using succinate as substrate assessed as decrease in oxygen consumption measured for 3 mins
[22] = Inhibition of Saccharomyces cerevisiae MY 2141 electron transport protein complex 1/3 using NADH as substrate assessed as decrease in oxygen consumption measured for 3 mins
[23] = Inhibition of Saccharomyces cerevisiae MY 2141 electron transport protein complex 1/3 using glycerol-3-phosphate as substrate assessed as decrease in oxygen consumption measured for 3 mins
[24] = Inhibition of Saccharomyces cerevisiae MY 2141 electron transport protein complex 1/3 using ethanol as substrate assessed as decrease in oxygen consumption measured for 3 mins
[25] = test system: Saccharomyces cerevisiae; assay: Antifungal activity against Saccharomyces cerevisiae MY 2141 assessed as inhibition of whole cell oxygen consumption at 0.003 ug/mL after 15 mins; format: functional; conditions: MY 2141, 0.25 h
[26] = test system: Candida albicans; assay: Antifungal activity against Candida albicans MY 1055 in glycerol-based medium after 24 hrs by NCCLS broth microdilution method; format: functional; conditions: MY 1055, 24 h
[27] = test system: Meyerozyma guilliermondii; assay: Antifungal activity against Candida guilliermondii CLY 346 after 24 hrs by NCCLS broth microdilution method; format: functional; conditions: CLY 346, 24 h
[28] = test system: Candida albicans; assay: Antifungal activity against Candida albicans MY 1055 in glucose-based medium after 24 hrs by NCCLS broth microdilution method; format: functional; conditions: MY 1055, 24 h
[29] = test system: Meyerozyma guilliermondii; assay: Antifungal activity against Candida guilliermondii CLY 308 after 24 hrs by NCCLS broth microdilution method; format: functional; conditions: CLY 308, 24 h
[30] = test system: Nakaseomyces glabratus; assay: Antifungal activity against Candida glabrata MY 1381 after 24 hrs by NCCLS broth microdilution method; format: functional; conditions: MY 1381, 24 h
[31] = test system: Nakaseomyces glabratus; assay: Antifungal activity against Candida glabrata CLY 574 after 24 hrs by NCCLS broth microdilution method; format: functional; conditions: CLY 574, 24 h
[32] = test system: Candida albicans; assay: Antifungal activity against fluconazole-resistant Candida albicans MY 2301 after 24 hrs by NCCLS broth microdilution method; format: functional; conditions: MY 2301, 24 h
[33] = test system: Pichia kudriavzevii; assay: Antifungal activity against Candida krusei CLY 549 after 24 hrs by NCCLS broth microdilution method; format: functional; conditions: CLY 549, 24 h
[34] = test system: Candida parapsilosis; assay: Antifungal activity against Candida parapsilosis ATCC 22019 after 24 hrs by NCCLS broth microdilution method; format: functional; conditions: Lodderomyces parapsilosis, ATCC 22019, 24 h
[35] = test system: Candida tropicalis; assay: Antifungal activity against Candida tropicalis MY 1012 after 40 hrs by NCCLS broth microdilution method; format: functional; conditions: MY 1012, 40 h
[36] = test system: Cryptococcus neoformans; assay: Antifungal activity against Cryptococcus neoformans H 99 after 40 hrs by NCCLS broth microdilution method; format: functional; conditions: H 99, 40 h
[37] = test system: Aspergillus fumigatus; assay: Antifungal activity against Aspergillus fumigatus MF 5668 after 24 hrs by NCCLS broth microdilution method; format: functional; conditions: MF 5668, 24 h
[38] = test system: Candida albicans; assay: Antifungal activity against Candida albicans MY 1055 infected in DBA/2 mouse assessed as reduction in kidney fungal burden at 50 mg/kg, po bid administered 2 days post infection measured after 4 days relative to vehicle-treated control; format: functional, organism-based; parameters: dose 50 mg/kg
In short: (§1)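 DBA/2 mice infected intravenously with 5.4 × 10⁴ cfu of C. albicans MY1055. Dosed orally twice daily for 2 days in 10% aqueous DMSO at 50, 25, 12.5 and 6.25 mg/kg. Kidney Candida burden determined 4 days after infection and compared with vehicle-treated controls by Excel t test (p < 0.05). ED90 is the dose giving 90% reduction of kidney C. albicans.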

[39] = test system: Candida albicans; assay: Antifungal activity against Candida albicans MY 1055 infected in DBA/2 mouse assessed as reduction in kidney fungal burden administered as po bid for 2 days post infection measured after 4 days; format: functional; conditions: MY 1055, Kidney; in short: as §1
[40] = test system: Candida albicans; assay: Antifungal activity against Candida albicans MY 1055 infected in DBA/2 mouse assessed as reduction in kidney fungal burden at 25 to 50 mg/kg, iv tid after 24 hrs; format: functional, organism-based
In short: (§2)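 Abbreviated 24 h version of the disseminated C. albicans kidney-burden model in mice. Dosing intravenous, thrice daily, at total doses of 50 or 25 mg/kg/day. Kidney burden compared with controls by Excel t test (p < 0.05). ED90 expressed as mg/kg/day.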

[41] = test system: Aspergillus flavus; assay: Antifungal activity against Aspergillus flavus MF 383 after 24 hrs by NCCLS broth microdilution method; format: functional, organism-based
[42] = test system: Candida albicans; assay: Antifungal activity against Candida albicans MY 1055 infected in DBA/2 mouse assessed as reduction in kidney fungal burden administered as iv tid after 24 hrs; format: functional; conditions: MY 1055, Kidney; in short: as §2
[43] = test system: Saccharomyces cerevisiae; assay: Antifungal activity against Saccharomyces cerevisiae MY 2141 in glucose-based medium after 24 hrs by NCCLS broth microdilution method; format: functional; conditions: MY 2141, 24 h
[44] = test system: Saccharomyces cerevisiae; assay: Antifungal activity against Saccharomyces cerevisiae MY 2141 in glycerol-based medium after 24 hrs by NCCLS broth microdilution method; format: functional; conditions: MY 2141, 24 h

Compound: C/C=C/[C@@H]1[C@H]2C[C@@H](C)CC[C@@H]2C(C)=C[C@H]1C(=O)c1c(O)c(-c2ccc(O)cc2)c[nH]c1=O [ILICICOLIN H]
- MIC [1]: 0.1 µg/mL (≈ 0.231 µM)
- bioavailability [2]: 72%
- clearance [3]: 16 mL/min/kg
- half-life [4]: 2.5 h
- Ratio IC50 [5]: > 70
- IC50 [6]: 200 nM
- IC50 [7]: 0.5 µg/mL (≈ 1.15 µM)
- IC50 [8]: 1.5 µg/mL (≈ 3.46 µM)
- IC50 [9]: 1.85 nM
- Ratio [10]: 250
- Ratio [11]: 250
- Ratio [12]: 250
- Ratio [13]: 250
- Ratio [14]: 250
- Ratio [15]: 250
- Ratio [16]: 250
- Ratio [17]: 250
- Ratio [18]: 250
- Ratio [19]: 250
- Ratio [20]: 250
- IC50 [21]: 1 µg/mL (≈ 2.31 µM)
- IC50 [22]: 0.08 µg/mL (≈ 0.185 µM)
- IC50 [23]: 0.02 µg/mL (≈ 0.0461 µM)
- IC50 [24]: 0.008 µg/mL (≈ 0.0185 µM)
- inhibition at 0.003 µg/mL [25]: 100%
- MIC [26]: 0.025 µg/mL (≈ 0.0577 µM)
- MIC [27]: 0.01 µg/mL (≈ 0.0231 µM)
- MIC [28]: > 50 µg/mL
- MIC [29]: 0.01 µg/mL (≈ 0.0231 µM)
- MIC [30]: 0.01 µg/mL (≈ 0.0231 µM)
- MIC [31]: 0.01 µg/mL (≈ 0.0231 µM)
- MIC [32]: 0.04 µg/mL (≈ 0.0923 µM)
- MIC [33]: 0.01 µg/mL (≈ 0.0231 µM)
- MIC [34]: 0.01 µg/mL (≈ 0.0231 µM)
- MIC [35]: 0.01 µg/mL (≈ 0.0231 µM)
- MIC [36]: 0.1 µg/mL (≈ 0.231 µM)
- MIC [37]: 0.08 µg/mL (≈ 0.185 µM)
- Activity [38]: Active
- ED90 [39]: 15.4 mg/kg
- Activity [40]: Active
- Activity [41]: inactive
- ED90 [42]: 22.3 mg/kg/day
- MIC [43]: > 50 µg/mL
- MIC [44]: 0.012 µg/mL (≈ 0.0277 µM)
